Measured values: ChEMBL document CHEMBL2417510, “Stereoselective pharmacodynamic and pharmacokinetic analysis of sec-Butylpropylacetamide (SPD), a new CNS-active derivative of valproic acid with unique activity against status epilepticus” (J Med Chem, 2013)
Values after ≈ are worked out from the molar mass of the structure shown.

Assays:
[1] = tested on: Mus musculus; assay: Teratogenicity in SWV/Fnn mouse assessed as live fetuses at 141 mg/kg, ip on day 8.5 of gestation (reference value: 93.7 %); assay type: toxicity, organism-based; set-up: dose 141 mg/kg, route intraperitoneal; details: in vivo
[2] = Neurotoxicity in ip dosed albino Sprague-Dawley rat assessed as minimal motor impairment after 0.25 to 0.5 hrs; assay type: toxicity, organism-based; details: in vivo
Method in brief: (§1)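 Each test was run at the previously determined time to peak effect: 0.25–0.5 h after ip dosing, or 0.5–1 h after oral dosing. Groups of 4–8 animals received various doses until at least two points fell between 0% and 100% protection or minimal toxicity.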

[3] = tested on: Rattus norvegicus; assay: Anticonvulsant activity in ip dosed albino Sprague-Dawley rat assessed as protection against subcutaneous metrazol-induced seizures after 0.25 to 0.5 hrs; assay type: functional; method in brief: as §1
[4] = tested on: Rattus norvegicus; assay: Anticonvulsant activity in ip dosed albino Sprague-Dawley rat assessed as protection against pilocarpine-induced behavioral seizures administered 30 mins post seizure measured after 0.25 to 0.5 hrs; assay type: functional
Method in brief: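 Status epilepticus was induced in rats with lithium–pilocarpine. Compound was given ip 30 min after the first observed stage 3 or greater motor seizure. The read-out was prevention of further convulsive seizures across various doses in groups of 4–8 rats.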

[5] = Neurotoxicity in po dosed albino Sprague-Dawley rat assessed as minimal motor impairment after 0.5 to 1 hr; assay type: toxicity, organism-based; details: in vivo; method in brief: as §1
[6] = tested on: Mus musculus; assay: Anticonvulsant activity in ip dosed albino CF1 mouse assessed as protection against 44 mA-current- for 3 secs induced seizures after 0.25 to 0.5 hrs by 6Hz psychomotor seizure test; assay type: functional; method in brief: as §1
[7] = tested on: Mus musculus; assay: Anticonvulsant activity in ip dosed albino CF1 mouse assessed as protection against subcutaneous metrazol-induced seizures after 0.25 to 0.5 hrs; assay type: functional; details: albino CF1, 0.5 h; method in brief: as §1
[8] = tested on: Mus musculus; assay: Teratogenicity in SWV/Fnn mouse assessed as resorption at 283 mg/kg, ip on day 8.5 of gestation (reference value: 6.3 %); assay type: toxicity, organism-based; set-up: dose 283 mg/kg, route intraperitoneal; details: in vivo
[9] = tested on: Mus musculus; assay: Teratogenicity in SWV/Fnn mouse assessed as normal fetuses at 141 mg/kg, ip on day 8.5 of gestation (reference value: 100 %); assay type: toxicity, organism-based; set-up: dose 141 mg/kg, route intraperitoneal; details: in vivo
[10] = Terminal half life in rat at 60 mg/kg, ip; assay type: ADME, organism-based; set-up: dose 60 mg/kg, route intraperitoneal; details: in vivo, read-out: beta t1/2 (converted)
Method in brief: (§2)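 Naive rats got a single ip dose of 60 mg/kg, formulated in multisol (propylene glycol:alcohol:water for injection, 5:1:4). Plasma concentration–time profiles were followed, and PK parameters (t1/2, CL/F, Vz/F, AUC, Cmax, tmax, MRT) were derived from them.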

[11] = tested on: Rattus norvegicus; assay: Anticonvulsant activity in po dosed albino Sprague-Dawley rat assessed as protection against maximal electroshock-induced seizures after 0.5 to 1 hr; assay type: functional; method in brief: as §1
[12] = tested on: Mus musculus; assay: Teratogenicity in SWV/Fnn mouse assessed as resorption at 141 mg/kg, ip on day 8.5 of gestation (reference value: 6.3 %); assay type: toxicity, organism-based; set-up: dose 141 mg/kg, route intraperitoneal; details: in vivo
[13] = AUC in rat at 60 mg/kg, ip; assay type: ADME, organism-based; set-up: dose 60 mg/kg, route intraperitoneal; details: plasma; method in brief: as §2
[14] = tested on: Mus musculus; assay: Teratogenicity in SWV/Fnn mouse assessed as normal fetuses at 283 mg/kg, ip on day 8.5 of gestation (reference value: 100 %); assay type: toxicity, organism-based; set-up: dose 283 mg/kg, route intraperitoneal; details: in vivo
[15] = Neurotoxicity in ip dosed albino CF1 mouse assessed as minimal motor impairment after 0.25 to 0.5 hrs; assay type: toxicity, organism-based; details: in vivo; method in brief: as §1
[16] = Apparent clearance in rat at 60 mg/kg, ip; assay type: ADME, organism-based; set-up: dose 60 mg/kg, route intraperitoneal; details: in vivo; method in brief: as §2
[17] = Cmax in rat at 60 mg/kg, ip; assay type: ADME, organism-based; set-up: dose 60 mg/kg, route intraperitoneal; details: in vivo; method in brief: as §2
[18] = tested on: Hippocampus; assay: Protection against kainic acid-induced spontaneous electrographic seizures in combined medial entorhinal cortex hippocampal brain slices of albino Sprague-Dawley rat assessed as burst duration at 100 uM after 1 week relative to control; assay type: functional
Method in brief: (§3)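 Rat brain slices showing spontaneous bursting were exposed to 100 μM compound. Burst rate and burst duration were expressed as % of control ± SEM.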

[19] = tested on: Mus musculus; assay: Anticonvulsant activity in ip dosed albino CF1 mouse assessed as protection against maximal electroshock-induced seizures after 0.25 to 0.5 hrs; assay type: functional; method in brief: as §1
[20] = tested on: Mus musculus; assay: Teratogenicity in SWV/Fnn mouse assessed as live fetuses at 283 mg/kg, ip on day 8.5 of gestation (reference value: 93.7 %); assay type: toxicity, organism-based; set-up: dose 283 mg/kg, route intraperitoneal; details: in vivo
[21] = Mean residence time in rat at 60 mg/kg, ip; assay type: ADME, organism-based; set-up: dose 60 mg/kg, route intraperitoneal; details: in vivo; method in brief: as §2
[22] = tested on: Mus musculus; assay: Anticonvulsant activity in ip dosed albino CF1 mouse assessed as protection against 32 mA-current- for 3 secs induced seizures after 0.25 to 0.5 hrs by 6Hz psychomotor seizure test; assay type: functional; method in brief: as §1
[23] = tested on: Hippocampus; assay: Protection against kainic acid-induced spontaneous electrographic seizures in combined medial entorhinal cortex hippocampal brain slices of albino Sprague-Dawley rat assessed as burst rate at 100 uM after 1 week relative to control; assay type: functional; method in brief: as §3
[24] = tested on: Mus musculus; assay: Teratogenicity in SWV/Fnn mouse assessed as fetuses with neural tube defects at 283 mg/kg, ip on day 8.5 of gestation relative to vehicle-treated control; assay type: toxicity, organism-based; set-up: dose 283 mg/kg, route intraperitoneal; details: in vivo
[25] = Apparent volume of distribution […] in rat at 60 mg/kg, ip; assay type: ADME, organism-based; set-up: dose 60 mg/kg, route intraperitoneal; details: in vivo, read-out: Vz/F; method in brief: as §2
[26] = tested on: Mus musculus; assay: Teratogenicity in SWV/Fnn mouse assessed as fetuses with neural tube defects at 141 mg/kg, ip on day 8.5 of gestation relative to vehicle-treated control; assay type: toxicity, organism-based; set-up: dose 141 mg/kg, route intraperitoneal; details: in vivo
[27] = Tmax in rat at 60 mg/kg, ip; assay type: ADME, organism-based; set-up: dose 60 mg/kg, route intraperitoneal; details: in vivo; method in brief: as §2
[28] = Solubility of the compound in water; assay type: physicochemical
[29] = Solubility of the compound in 5:1:4 solution of propylene glycol, alcohol and water; assay type: physicochemical

Row | SMILES | Activity [1] [%] | TD50 [2] [mg/kg] | ED50 [3] [mg/kg] | ED50 [4] [mg/kg] | TD50 [5] [mg/kg] | ED50 [6] [mg/kg] | ED50 [7] [mg/kg] | Activity [8] [%] | Activity [9] [%] | half-life [10] [h] | ED50 [11] [mg/kg] | Activity [12] [%] | AUC [13] [ng·h/mL] | Activity [14] [%] | TD50 [15] [mg/kg] | CL/F [16] [mL/min/kg] | Cmax [17] [ng/mL] | Activity [18] [%] | ED50 [19] [mg/kg] | Activity [20] [%] | other results
1 | CCC[C@H](C(N)=O)[C@@H](C)CC | 94.2 | 34 | 14 | 94 | 124 | 59 | 69 | 7.5 | 100 | 1.5 | 48 | 5.8 | 32900 | 100 | 126 | 30 | 21700 | 45 | 75 | 92.5 | MRT [21]: 1.8 h; ED50 [22]: 27 mg/kg; Activity [23]: 109%; Activity [24]: 0%; Vd/F [25]: 3.9 L/kg; Activity [26]: 0%; Tmax [27]: 0.5 h
2 | CCCC(C(N)=O)C(C)CC (racemic) | 92.5 | 49 | 21 | 84 | 131 | 45 | 62 | 13.4 | 93 | 1.1 | 29 | 7.5 | 31300 | 87 | 88 | 30 | 14100 | 145 | 71 | 86.6 | solubility [28]: 1.5 mg/mL (≈ 9.54 mM); solubility [29]: 27 mg/mL (≈ 172 mM); MRT [21]: 1.8 h; ED50 [22]: 27 mg/kg; Activity [23]: 76%; Activity [24]: 0%; Vd/F [25]: 3 L/kg; Activity [26]: 0%; Tmax [27]: 0.75 h
3 | CCC[C@@H](C(N)=O)[C@H](C)CC [(2R,3R)-SEC-BUTYLPROPYLACETAMIDE] | 92.5 | 34 | 15 | 98 | 102 | 52 | 53 | 22.9 | 100 | 1.1 | 79 | 7.5 | 26400 | 94.6 | 94 | 36.7 | 18000 | 94 | 70 | 77.1 | MRT [21]: 1.5 h; ED50 [22]: 38 mg/kg; Activity [23]: 77%; Activity [24]: 5.4%; Vd/F [25]: 3.6 L/kg; Activity [26]: 0%; Tmax [27]: 0.5 h
